This passage reports Activity results from ChEMBL document CHEMBL4382267, “Fusaristatin C, a Cyclic Lipodepsipeptide from Pithomyces sp. RKDO 1698” (J Nat Prod, 2018).

Calls of active or inactive are those of the source. No cut-off for these calls is given here.

Data set [1] relates to Vero. Kind of data set: Cytotoxicity against African green monkey Vero cells measured after 24 hrs by alamar blue assay. The data set is classed as cell-based. Conditions: chlorocebus sabaeus. (Alamar Blue is a resazurin reagent that responds to reducing activity.)
The test system of data set [2] is Proteus vulgaris. The data set is described as follows: Antimicrobial activity against Proteus vulgaris ATCC 12454 at 265 uM after 22 hrs by microbroth dilution method. Type of data set: functional, organism-based. In a few lines:
(§1)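 Microbroth dilution assay. The top concentration tested was 128 μg/mL, equal to 265 μM.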
A general note: Dilution methods test growth across graded concentrations, often in twofold steps.

Data set [3] has as its system Staphylococcus warneri. The data set is described as follows: Antimicrobial activity against Staphylococcus warneri ATCC 17917 at 265 uM after 22 hrs by microbroth dilution method. The data set is classed as functional, organism-based. An outline of the steps:
as §1

The subject of data set [4] is Pseudomonas aeruginosa. Kind of data set: Antimicrobial activity against Pseudomonas aeruginosa ATCC 14210 at 265 uM after 22 hrs by microbroth dilution method. Type of data set: functional, organism-based. In a few lines:
as §1

Data set [5] concerns Enterococcus faecium. The data set is described as follows: Antimicrobial activity against vancomycin-resistant Enterococcus faecium EF379 at 265 uM after 22 hrs by microbroth dilution method. Type of data set: functional, organism-based. An outline of the steps:
(§2)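 Microbroth dilution susceptibility test; compound tested up to a highest concentration of 128 μg/mL (265 μM).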

Data set [6] concerns Staphylococcus aureus. Kind of data set: Antimicrobial activity against methicillin resistant Staphylococcus aureus ATCC 33591 at 265 uM after 22 hrs by microbroth dilution method. The data set is classed as functional, organism-based. In a few lines: as §2
Data set [7] has as its system BJ. Kind of data set: Cytotoxicity against human BJ cells measured after 24 hrs by alamar blue assay. Type of data set: cell-based.
Data set [8] is described as follows: Cytotoxicity against HEKa cells measured after 24 hrs by alamar blue assay. The data set is classed as cell-based. Conditions: human.
Data set [9] concerns MCF7. The data set is described as follows: Cytotoxicity against human MCF7 cells measured after 24 hrs by alamar blue assay. The data set is classed as functional, cell-based.
Data set [10] concerns HCT-116. Kind of data set: Cytotoxicity against human HCT116 cells measured after 24 hrs by alamar blue assay. The data set is classed as functional, cell-based.
The subject of data set [11] is Mycobacterium tuberculosis. The data set is described as follows: Antimicrobial activity against Mycobacterium tuberculosis ATCC 25177 at 265 uM after 4 days by microplate alamar blue assay. Type of data set: functional, organism-based. The settings on record: H37Ra.
The species entered for data set [12] is Homo sapiens. Kind of data set: Cytotoxicity against human HTB-26 cells measured after 24 hrs by alamar blue assay. Type of data set: functional, cell-based.
Data set [13] deals with Candida albicans. Kind of data set: Antimicrobial activity against Candida albicans ATCC 14035 at 265 uM after 22 hrs by microbroth dilution method. Type of data set: functional, organism-based. In a few lines:
as §1

Regarding `C=C1NC(=O)[C@H](C)[C@H](CCCCCCCC(C)CCC)OC(=O)[C@H](CO)NC(=O)CCNC1=O` (stereo partly drawn), the Activity result in data set [1], in data set [7] and in data set [8] was “Non-Toxic” in each case. In addition, the result in [2], in data set [3], in [4], in [5], in data set [6] and in data set [9] was inactive. Besides, the outcome in data set [10], in [11], in data set [12] and in data set [13] was inactive.
